In ChEMBL document CHEMBL3992547, “Antimicrobial activity of rhodanine-3-acetic acid derivatives” (Bioorg Med Chem, 2017):
In brackets after ≈: the same amount, converted by molar mass. Activity calls are given as the source filed them. No cut-off for these calls is given here.

Legend:
[1] = tested on: Mycobacterium kansasii; assay: Antimycobacterial activity against Mycobacterium kansasii isolate 235/80 after 14 days by micromethod; type: functional; conditions: isolate 235/80, 336 h
[2] = tested on: Pseudomonas aeruginosa; assay: Antibacterial activity against Pseudomonas aeruginosa CCM 1961 up to 500 uM incubated for 24 to 48 hrs under dark condition by microdilution broth assay; type: functional
Procedure, shortened: (§1)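 Broth microdilution per M07-A07, modified, in Mueller-Hinton broth adjusted to pH 7.4 (±0.2). Inoculum is prepared in sterile water to McFarland 0.5 (1.5 × 10⁸ CFU/mL). Plates are incubated in the dark at 35 °C in humid air. MIC is read after 24 and 48 h as at least 95% growth reduction versus control (IC₉₅).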

[3] = tested on: Mycobacterium kansasii; assay: Antimycobacterial activity against Mycobacterium kansasii isolate 235/80 after 21 days by micromethod; type: functional; conditions: isolate 235/80, 504 h
[4] = tested on: Mycobacterium avium; assay: Antimycobacterial activity against Mycobacterium avium 330/88 measured after 21 days by micromethod; type: functional; conditions: 330/88, 504 h
[5] = tested on: Mycobacterium tuberculosis; assay: Antimycobacterial activity against Mycobacterium tuberculosis H37Rv 331/88 measured after 14 days by micromethod; type: functional; conditions: H37Rv 331/88, 336 h
[6] = tested on: Mycobacterium kansasii; assay: Antimycobacterial activity against Mycobacterium kansasii isolate 235/80 after 7 days by micromethod; type: functional; conditions: isolate 235/80, 168 h
[7] = tested on: Pichia kudriavzevii; assay: Antifungal activity against Candida krusei E28 after 24 to 48 hrs hrs by microdilution broth assay; type: functional
Procedure, shortened: (§2)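 Broth microdilution per CLSI M27-A3 and M38-A2 in RPMI 1640 with glutamine, buffered to pH 7.0 with MOPS. Compounds are diluted in DMSO. Final inoculum is 5 × 10³ CFU/mL for yeasts and 0.5–5 × 10⁴ CFU/mL for moulds. Plates are incubated in the dark at 35 °C in humid air and read visually and/or at 540 nm after 24 and 48 h. MIC is ≥80% growth reduction (IC₈₀) for yeasts and ≥50% (IC₅₀) for filamentous fungi.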

[8] = Solubility of the compound in Sula's semisynthetic medium up to 1 mM; type: physicochemical
[9] = tested on: Mycobacterium avium; assay: Antimycobacterial activity against Mycobacterium avium 330/88 measured after 14 days by micromethod; type: functional; conditions: 330/88, 336 h
[10] = tested on: Lichtheimia corymbifera; assay: Antifungal activity against Absidia corymbifera 272 after 24 to 48 hrs hrs by microdilution broth assay; type: functional; procedure, shortened: as §2
[11] = tested on: Klebsiella pneumoniae; assay: Antibacterial activity against ESBL positive Klebsiella pneumoniae J 14368/08 up to 500 uM incubated for 24 to 48 hrs under dark condition by microdilution broth assay; type: functional; procedure, shortened: as §1
[12] = tested on: Mycobacterium kansasii; assay: Antimycobacterial activity against Mycobacterium kansasii isolate 6509/96 after 7 days by micromethod; type: functional; conditions: isolate 6509/96, 168 h
[13] = tested on: Klebsiella pneumoniae; assay: Antibacterial activity against Klebsiella pneumoniae D 11750/08 up to 500 uM incubated for 24 to 48 hrs under dark condition by microdilution broth assay; type: functional; procedure, shortened: as §1
[14] = tested on: Mycobacterium kansasii; assay: Antimycobacterial activity against Mycobacterium kansasii isolate 6509/96 after 21 days by micromethod; type: functional; conditions: isolate 6509/96, 504 h
[15] = tested on: Mycobacterium tuberculosis; assay: Antimycobacterial activity against Mycobacterium tuberculosis H37Rv 331/88 measured after 21 days by micromethod; type: functional; conditions: H37Rv 331/88, 504 h
[16] = tested on: Mycobacterium kansasii; assay: Antimycobacterial activity against Mycobacterium kansasii isolate 6509/96 after 14 days by micromethod; type: functional; conditions: isolate 6509/96, 336 h

SMILES | MIC [1] | Activity [2] | MIC [3] | MIC [4] | MIC [5] | MIC [6] | Activity [7] | solubility [8] | MIC [9] | Activity [10] | Activity [11] | MIC [12] | Activity [13] | MIC [14] | MIC [15] | MIC [16]
O=C(CN1C(=O)/C(=C/c2ccccc2O)SC1=S)Nc1ccc(Cl)cc1 | 62.5 µM (≈ 25.3 µg/mL) | inactive | 125 µM (≈ 50.6 µg/mL) | 125 µM (≈ 50.6 µg/mL) | 8 µM (≈ 3.24 µg/mL) | 32 µM (≈ 13 µg/mL) | inactive | Soluble | 62.5 µM (≈ 25.3 µg/mL) | inactive | inactive | 62.5 µM (≈ 25.3 µg/mL) | inactive | 125 µM (≈ 50.6 µg/mL) | 16 µM (≈ 6.48 µg/mL) | 125 µM (≈ 50.6 µg/mL)
Cc1ccc(OC(=O)CN2C(=O)CSC2=S)cc1 | 1000 µM (≈ 281 µg/mL) | inactive | 1000 µM (≈ 281 µg/mL) | 1000 µM (≈ 281 µg/mL) | 1000 µM (≈ 281 µg/mL) | 1000 µM (≈ 281 µg/mL) | inactive | Soluble | 1000 µM (≈ 281 µg/mL) | inactive | inactive | 1000 µM (≈ 281 µg/mL) | inactive | 1000 µM (≈ 281 µg/mL) | 1000 µM (≈ 281 µg/mL) | 1000 µM (≈ 281 µg/mL)
Cc1ccc(NC(=O)CN2C(=O)CSC2=S)cc1 | 500 µM (≈ 140 µg/mL) | inactive | 500 µM (≈ 140 µg/mL) | > 1000 µM | 500 µM (≈ 140 µg/mL) | 250 µM (≈ 70.1 µg/mL) | inactive | Soluble | 1000 µM (≈ 280 µg/mL) | inactive | inactive | 500 µM (≈ 140 µg/mL) | inactive | 500 µM (≈ 140 µg/mL) | 500 µM (≈ 140 µg/mL) | 500 µM (≈ 140 µg/mL)
COc1ccc(NC(=O)CN2C(=O)CSC2=S)cc1 | 500 µM (≈ 148 µg/mL) | inactive | 1000 µM (≈ 296 µg/mL) | > 1000 µM | 500 µM (≈ 148 µg/mL) | 500 µM (≈ 148 µg/mL) | inactive | Soluble | 1000 µM (≈ 296 µg/mL) | inactive | inactive | 500 µM (≈ 148 µg/mL) | inactive | 1000 µM (≈ 296 µg/mL) | 1000 µM (≈ 296 µg/mL) | 500 µM (≈ 148 µg/mL)
O=C(CN1C(=O)CSC1=S)Nc1ccc(C(F)(F)F)cc1 | 1000 µM (≈ 334 µg/mL) | inactive | 1000 µM (≈ 334 µg/mL) | > 1000 µM | 500 µM (≈ 167 µg/mL) | 1000 µM (≈ 334 µg/mL) | inactive | Soluble | > 1000 µM | inactive | inactive | 1000 µM (≈ 334 µg/mL) | inactive | 1000 µM (≈ 334 µg/mL) | 1000 µM (≈ 334 µg/mL) | 1000 µM (≈ 334 µg/mL)
O=C(O)CN1C(=O)CSC1=S [RHODANINE-3-ACETIC ACID] | 1000 µM (≈ 191 µg/mL) | – | 1000 µM (≈ 191 µg/mL) | 1000 µM (≈ 191 µg/mL) | 1000 µM (≈ 191 µg/mL) | 1000 µM (≈ 191 µg/mL) | – | – | 1000 µM (≈ 191 µg/mL) | – | – | 1000 µM (≈ 191 µg/mL) | – | 1000 µM (≈ 191 µg/mL) | 1000 µM (≈ 191 µg/mL) | 1000 µM (≈ 191 µg/mL)
